Experimental data from ChEMBL document CHEMBL1138191, “Synthesis, pharmacological evaluation, and molecular modeling studies of novel peptidic CAAX analogues as farnesyl-protein-transferase inhibitors” (J Med Chem, 2006).
Activity calls are given as the source filed them. The rule behind the calls is not given here.

Columns and labels:
FRTL-5 = experiment: Antiproliferative activity against FRTL5 cell line; type: functional, cell-based; details: Rattus norvegicus
How it was run: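 FRTL-5 rat thyroid cells were grown in Coon's modified Ham F12 with 5% calf serum plus six hormones, including TSH 1 × 10^-10 M. Cells were seeded at ~10% confluency and attached for 24 h. Compounds in DMSO were applied for 24 h at 37 °C in 5% CO2, then washed out, followed by 48 h culture. SRB read-out, %T/C; IC50 from dose/effect curve; vehicle controls.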

NIH3T3 = experiment: Antiproliferative activity against NIH3T3 cell line; type: functional, cell-based; details: Mus musculus
How it was run: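 NIH3T3 fibroblasts were grown in DMEM with 10% calf serum and seeded at ~10% confluency with 24 h attachment. A range of compound concentrations in DMSO was applied for 24 h at 37 °C in 5% CO2, then washed off, followed by 48 h further incubation. Growth by sulforhodamine B; %T/C versus vehicle; IC50 from dose/effect curve.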

MCF10 = experiment: Antiproliferative activity against MCF10 cell line; type: functional, cell-based; details: Homo sapiens
MCF7 = experiment: Antiproliferative activity against MCF7 cell line; type: functional, cell-based; details: Homo sapiens
How it was run: (§1)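 Monolayers in RPMI-1640 with 10% FBS, seeded ~10% confluent and allowed 24 h recovery. Compounds in DMSO at varying concentrations for 24 h (37 °C, 5% CO2), then washout and 48 h further growth. Viability by sulforhodamine B; %T/C relative to vehicle-treated controls; 50% growth-inhibitory concentration taken from dose/effect curve.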

MDA-MB-231 = experiment: Antiproliferative activity against MDA-MB-231 cell line; type: functional, cell-based; details: Homo sapiens; how it was run: as §1
T47D = experiment: Antiproliferative activity against T47D cell line; type: functional, cell-based; details: Homo sapiens; how it was run: as §1
LoVo = experiment: Antiproliferative activity against LoVo cell line; type: functional, cell-based; details: Homo sapiens; how it was run: as §1
[1] = Inhibitory activity against farnesyl transferase

| IC50 [1] [µM] | IC50 (MDA-MB-231) [µM] | IC50 (T47D) [µM] | IC50 (MCF7) [µM] | IC50 (LoVo) [µM] | Compound | Activity (FRTL-5) | Activity (NIH3T3) | Activity (MCF10) | Activity (MCF7) | Activity (MDA-MB-231) | Activity (T47D) | Activity (LoVo) |
| --- | --- | --- | --- | --- | --- | --- | --- | --- | --- | --- | --- | --- |
| 4.3 |  |  |  |  | CSCC[C@H](NC(=O)[C@@H](Cc1ccc(C)cc1C)NC(=O)[C@@H](NC(=O)[C@@H](N)CS)C(C)C)C(=O)O | inactive | inactive | inactive | inactive | inactive | inactive | inactive |
| 2.5 |  |  |  |  | CSCC[C@H](NC(=O)[C@H](Cc1cc(C)c(O)cc1C)NC(=O)[C@@H](NC(=O)[C@@H](N)CS)C(C)C)C(=O)O | inactive | inactive | inactive | inactive | inactive | inactive | inactive |
| 10.3 | 100 | 100 |  |  | CSCC[C@H](NC(=O)[C@H](Cc1ccc(O)c(C)c1C)NC(=O)[C@@H](NC(=O)[C@H](CS)NC=O)C(C)C)C(=O)O |  |  |  |  |  |  |  |
| 5.5 |  |  |  |  | CSCC[C@H](NC(=O)[C@H](Cc1cc(C)c(O)cc1C)NC(=O)[C@@H](NC(=O)[C@H](CS)NC=O)C(C)C)C(=O)O |  |  |  |  |  |  |  |
| 1 |  |  |  |  | CSCC[C@H](NC(=O)[C@H]1CC2CCCCC2N1C(=O)[C@@H](NC(=O)[C@@H](N)CS)C(C)C)C(=O)O (stereo not given in full) | inactive | inactive | inactive | inactive | inactive | inactive | inactive |
| 11.4 |  |  |  |  | CSCC[C@H](NC(=O)[C@@H](Cc1ccc(O)cc1C)NC(=O)[C@@H](NC(=O)[C@@H](N)CS)C(C)C)C(=O)O | inactive | inactive | inactive | inactive | inactive | inactive | inactive |
| 4.3 |  |  |  |  | CSCC[C@H](NC(=O)[C@H](Cc1ccc(O)cc1C)NC(=O)[C@@H](NC(=O)[C@@H](N)CS)C(C)C)C(=O)O | inactive | inactive | inactive | inactive | inactive | inactive | inactive |
| 20.4 | 83 | 90 | 65 | 9.1 | COC(=O)[C@H](CCSC)NC(=O)[C@H](Cc1ccc(O)c(C)c1C)NC(=O)[C@@H](NC(=O)[C@@H](N)CS)C(C)C |  |  |  |  |  |  |  |
| 10.2 |  |  |  |  | CSCC[C@H](NC(=O)[C@@H](Cc1cc(C)c(O)cc1C)NC(=O)[C@@H](NC(=O)[C@H](CS)NC=O)C(C)C)C(=O)O |  |  |  |  |  |  |  |
| 2.2 |  |  |  |  | CSCC[C@H](NC(=O)[C@H](Cc1ccc(C)cc1C)NC(=O)[C@@H](NC(=O)[C@@H](N)CS)C(C)C)C(=O)O | inactive | inactive | inactive | inactive | inactive | inactive | inactive |
| 0.1 |  |  |  |  | CSCC[C@H](NC(=O)[C@H](Cc1ccc(O)c(C)c1C)NC(=O)[C@@H](NC(=O)[C@@H](N)CS)C(C)C)C(=O)O | inactive | inactive | inactive | inactive | inactive | inactive | inactive |
| 70.5 |  |  |  |  | COC(=O)[C@H](CCSC)NC(=O)[C@@H](Cc1ccc(O)c(C)c1C)NC(=O)[C@@H](NC(=O)[C@@H](N)CS)C(C)C | inactive | inactive | inactive | inactive | inactive | inactive | inactive |
| 10.5 |  |  |  |  | CSCC[C@H](NC(=O)[C@@H](Cc1cc(C)c(O)cc1C)NC(=O)[C@@H](NC(=O)[C@@H](N)CS)C(C)C)C(=O)O | inactive | inactive | inactive | inactive | inactive | inactive | inactive |
| 4.3 |  |  |  |  | CSCC[C@H](NC(=O)[C@@H](Cc1ccc(O)c(C)c1C)NC(=O)[C@@H](NC(=O)[C@@H](N)CS)C(C)C)C(=O)O | inactive | inactive | inactive | inactive | inactive | inactive | inactive |
